Reference: ChEMBL document CHEMBL1126259, “omega-[(4-Phenyl-2-quinolyl)oxy]alkanoic acid derivatives: a new family of potent LTB4 antagonists” (J Med Chem, 1992)

What was measured:
[1] = target: Leukotriene B4 receptor 1 (Homo sapiens, UniProt Q15722); test: Inhibition of [3H]LTB4 binding to Leukotriene B4 receptor in the human polymorphonuclear leukocytes
Method in brief: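 Human blood PMNs were isolated by dextran T500 sedimentation, Ficoll-Hypaque centrifugation and hypotonic lysis. Cells were suspended in Hanks' solution with 5 mmol/L HEPES and 1 g/L ovalbumin, then incubated on ice for 15 min with 0.5 nmol/L [3H]LTB4 and competitor. Samples were filtered on GF/C, washed and counted. Nonspecific binding was defined with 1000-fold unlabeled LTB4. IC50 was read graphically; mean of three replicates.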

[2] = system: Leukotriene B4 receptor 1 (Cavia porcellus); test: Inhibition of [3H]LTB4 binding to Leukotriene B4 receptor in the guinea pig spleen membranes at a dose of 10 uM; conditions: Membrane

Sequence of Leukotriene B4 receptor 1 (Q15722 whole entry): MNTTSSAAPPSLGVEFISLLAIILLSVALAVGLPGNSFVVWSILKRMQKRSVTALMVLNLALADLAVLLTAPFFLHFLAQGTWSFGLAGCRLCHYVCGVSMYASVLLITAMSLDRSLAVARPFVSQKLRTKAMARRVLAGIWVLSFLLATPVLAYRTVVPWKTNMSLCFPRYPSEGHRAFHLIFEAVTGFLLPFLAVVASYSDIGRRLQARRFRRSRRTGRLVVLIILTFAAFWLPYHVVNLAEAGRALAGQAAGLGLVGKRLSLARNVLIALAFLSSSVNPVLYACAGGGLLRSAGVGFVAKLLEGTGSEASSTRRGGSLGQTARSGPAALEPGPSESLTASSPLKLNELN

Compound | IC50 [1] [nM] | inhibition [2] [%]
CC(C)(CCCCOc1cc(-c2ccc(Cl)cc2)c2ccccc2n1)c1nnn[nH]1 | 50 | –
OCCCCCCOc1cc(-c2ccccc2)c2ccccc2n1 | – | 14
CC(C)(CCCCSc1cc(-c2ccccc2)c2ccccc2n1)C(=O)O | – | 33
O=C(O)CCCCCCc1cc(-c2ccccc2)c2ccccc2n1 | – | 34
O=C(O)CCCCOc1cc(-c2ccccc2)c2ccccc2n1 | – | 0
O=C(O)CCCC/C=C/c1cc(-c2ccccc2)c2ccccc2n1 | – | 27
O=C(CCCCCOc1cc(-c2ccccc2)c2ccccc2n1)N1CCCC1 | – | 12
COc1ccc(/C=C/CCCCOc2ccc(C(=O)c3cccc(C(=O)O)c3)cc2CCC(=O)O)cc1 | 3.5 | –
CC(C)(CCCCNc1cc(-c2ccccc2)c2ccccc2n1)C(=O)O | – | 0

Next, values leading:

IC50 [1] [nM] | inhibition [2] [%] | Compound
250 | – | CC(C)(CCCCOc1cc(-c2ccc(N)cc2)c2ccccc2n1)C(=O)O
– | 36 | COc1ccccc1-c1cc(OCCCCC(C)(C)C(=O)O)nc2ccccc12
100 | – | Cc1ccc(-c2cc(OCCCCC(C)(C)C(=O)O)nc3ccccc23)cc1
– | 23 | CC(=O)Nc1ccc(-c2cc(OCCCCC(C)(C)C(=O)O)nc3ccccc23)cc1
4000 | – | CC(C)(CCCCOc1cc(-c2ccccc2)c2ccccc2n1)C(=O)O
150 | – | O=C(O)CCCCCOc1cc(-c2ccc(Cl)cc2)c2ccccc2n1
